High-throughput results (PubChem BioAssay)
UBC13 polyUb: UBC13 polyubiquitin chain formation inhibitors, primary screen, biochemical, TR-FRET, uHTS; Ubiquitin-conjugating enzyme E2 N (Homo sapiens), P61088; inhibition, % at 20 µM; 330,000 tested, 0.47% active; in the data active = inhibition above about 45%, passing the limit was not always enough; inconclusive = no clear call, values can overlap the other calls
Target sequence (P61088 whole entry, looked up): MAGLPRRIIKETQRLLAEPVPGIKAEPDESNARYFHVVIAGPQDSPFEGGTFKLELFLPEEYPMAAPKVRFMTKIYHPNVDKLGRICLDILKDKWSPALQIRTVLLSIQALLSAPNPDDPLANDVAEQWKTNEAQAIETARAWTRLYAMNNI
SENP7 block: SENP7 protease inhibitors, primary screen, biochemical, luminescence, uHTS. Sentrin-specific protease 7 (Homo sapiens), Q9BQF6. recombinant SENP7, Z-RLRGG-aminoluciferin luminescence, 40 min. inhibition, % at 5 µM. 330,000 tested, 1.5% active. AID 434973, 2010;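 active = inhibition above about 50% at the single test dose, limit read from the data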;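 note: plate controls were DMSO with enzyme for no effect and no enzyme buffer wells for full effect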
SENP6 inh: SENP6 protease inhibitors, primary screen, biochemical, luminescence, uHTS. inhibition, % at 10 µM. 330,000 tested, 1.8% active. Sentrin-specific protease 6 (Homo sapiens), Q9GZR1. AID 2599, 2010. Recombinant SENP6 catalytic domain, aminoluciferin luminescence;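 active = inhibition above about 50% at the single tested dose, limit read from the data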;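 note: plate controls were DMSO wells with enzyme for no effect and DMSO wells lacking enzyme for full effect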
SENP8 block-1: human SENP8 protease inhibitors, primary screen, biochemical, fluorescence, Nedd8 protein substrate, uHTS; Sentrin-specific protease 8 (Homo sapiens), Q96LD8; recombinant SENP8; inhibition, % at 20 µM; 360,000 tested, 0.64% active; AID 602440, 2012; in the data active = inhibition mostly above about 40%, no sharp cut-off; inactive = mostly below about 27%
Target sequence (Q96LD8 whole entry, looked up): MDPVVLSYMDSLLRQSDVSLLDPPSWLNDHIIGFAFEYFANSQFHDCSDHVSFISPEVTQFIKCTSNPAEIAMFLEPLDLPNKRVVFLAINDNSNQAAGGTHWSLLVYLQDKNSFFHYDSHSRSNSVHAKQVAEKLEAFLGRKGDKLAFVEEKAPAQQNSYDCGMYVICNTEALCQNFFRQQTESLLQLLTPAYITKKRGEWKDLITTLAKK
Apaf1 inhib: inhibitors of human Apaf-1 apoptosome, primary screen, biochemical, DEVD-Rh110 fluorescence, uHTS | reconstituted apoptosome caspase-3 activity | inhibition, % at 20 µM | 330,000 tested, 0.71% active | AID 489030, 2010; active = inhibition of at least 40% at 20 µM;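 note: plate controls were DMSO wells for no effect and DEVD-CHO caspase inhibitor wells for full effect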
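System: Apoptosome proteins | Medium: Hepes pH 7.5 with detergent and BSA | Also added: Cytochrome c trigger plus (Z-DEVD)2-Rh110 caspase-3 substrate | Incubation: 30 min compound preincubation, 50 min activation, room temperature | Detection: Rhodamine 110 fluorescence at Ex 480/Em 540 nm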
SENP8 block-2: SENP8 protease inhibitors, primary screen, biochemical, luminescence; AID 2540, 2010; 330,000 tested, 1.2% active; inhibition, % at 10 µM; purified SENP8, Z-RLRGG-aminoluciferin cleavage; in the data active = inhibition above about 50%
Apaf-1 inh conf2: Apaf-1 inhibitors, single-dose retest, confirmation, biochemical, fluorescence, DEVD-Rh110, 20 µM; shares compounds with Apaf1 inhib; reconstituted apoptosome, caspase-3 DEVD-Rh110 fluorescence; inhibition, % at 20 µM; 1,800 tested, 25% active;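 active = mean inhibition of at least 40% at 20 µM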;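 note: plate controls were DMSO wells for no effect and DEVD-CHO caspase inhibitor control wells for full effect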
Rh110 interf inh: Rh110 fluorescence interference by putative Apaf-1 inhibitors, confirmation, artefact control for Apaf-1 inhibitor project, biochemical, 20 µM. shares compounds with Apaf1 inhib. AID 504615, 2011. activation (fluorescence interference), % at 20 µM. 1,800 tested, under 10 active. quenched caspase reaction;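 active = signal rise of 40% or more at 20 µM, treated as a fluorescence artifact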
Fluor interf inh: fluorescence interference of Apaf-1 inhibitor hits, dose response, artefact control for Apaf-1 inhibitor project; 460 tested, under 10 active; IC50, µM; shares compounds with Apaf1 inhib; AID 588538, 2011; fluorescence interference counterscreen, Apaf-1 assay format; call rule not given here
Numbers without * were called inactive; ? = inconclusive; . = no result shown. A selection: hits, their analogues and other compounds. The true share with any hit is near 3%.

SMILES	UBC13 polyUb	SENP7 block	SENP6 inh	SENP8 block-1	Apaf1 inhib	SENP8 block-2	Apaf-1 inh conf2	Rh110 interf inh	others
COc1ccc(CN(C)C(=O)c2cc(S(=O)(=O)NCc3ccccc3)ccc2C)c(OC)c1	33	2	-5	-1	61*	1	40*	11	Fluor interf inh=>100
Cn1c(=O)n(Cc2ccccc2)c(=O)c2c1nc(NCC1CCCO1)n2Cc1ccccc1 (centres undefined)	11	5	-8	16	9	1	.	.
Cc1cc2cc(CNC(=S)Nc3ccc(OC(F)(F)F)cc3)ccc2n1C	-23	21	-7	-5	59*	-11	15	14
Cc1ccc(NC2CNC(=O)NC2=O)cc1C (centres undefined)	.	.	.	7	.	.	.	.
Cc1ccc(C(=O)N/C(=C\c2ccc(-c3ccccc3[N+](=O)[O-])o2)C(=O)NCCN(C)C)cc1	-16	5	30	-9	53*	21	33	2
O=C(N/N=C/c1ccc(-c2ccccc2[N+](=O)[O-])o1)[C@H]1C[C@@H]1c1ccccc1	-16	4	22	-2	68*	12	22	2
CCOC(=O)C1=NOC(CN(c2ccccc2)S(=O)(=O)c2ccc(Cl)cc2)C1 (centres undefined)	3	3	1	8	6	5	.	.
Cc1cc2cc(CNC(=O)Nc3cccc(Cl)c3)ccc2n1C	-5	-4	6	-11	49*	-7	12	2
CC[C@]12c3[nH]c4ccc(Cl)cc4c3CCN1C(=O)[C@@H](CC(=O)NCC13CC4CC(CC(C4)C1)C3)C[C@@H]2C(=O)N1CCN(C(=O)c2ccco2)CC1	.	-5	.	9	44*	.	18	7
CCC(=O)c1ccc(OCC(=O)OC(C)C(=O)Nc2c(C)n(C)n(-c3ccccc3)c2=O)cc1 (centres undefined)	.	.	.	-5	.	.	.	.
Cc1ccc(NC(=O)CSc2ccc(-c3ccc(-n4cccn4)cc3)nn2)c(C)c1	-8	-6	1	15	-11	1	.	.
COc1cccc2c1C(=O)C=C(C)C2=O	-41	2	-5	-281	56*	-2	65*	5	Fluor interf inh=>100
CCOc1ccc(NC(=O)c2c[nH]n3c(=O)cc(C4CCN(C(=O)OC(C)(C)C)CC4)nc23)cc1	-22	-11	-20	-23	40*	-4	26	4
Oc1ccc(/C=N\Nc2cc(N3CCOCC3)nc(N3CCOCC3)n2)c(O)c1	-22	25	47	28	85*	12	60*	7	Fluor interf inh=>100
Cc1ccc(-n2ncc3c(=O)n(CC(N)=O)cnc32)cc1C	-3	-7	-2	-1	12	-9	.	.
CC(=O)c1ccc(N2CCN(C(=O)Cc3ccccc3)CC2)c(F)c1	-4	2	-18	-4	3	-1	.	.
CCCCCCCCCCCCOC(=O)C[N+](C)(C)C	26	-4	-44	.	46*	-4	10	1
Cc1nc(-c2ccc(F)cc2)c(CC(=O)N2CCN(S(=O)(=O)c3ccccc3Br)CC2)s1	8	-4	-13	12	40	3	40	-5
Cc1cccc(OCCCC(=O)NNC(=O)c2ccncc2)c1	1	10	-4	3	2	-16	.	.
COc1cc(C(CCN2CCOCC2)c2c(OC)cc(OC)c3c(-c4ccccc4)cc(=O)oc23)cc(OC)c1OC (centres undefined)	.	-2	.	-24	35	.	.	.
O=C(c1ccccc1)c1ccc(OCC(O)CNC2CCCc3ccccc32)cc1 (centres undefined)	25	-3	8	14	52*	-8	20	10
CCOC(=O)C(Cc1ccccc1)NC(=O)CCc1nnc2ccc(N3CCCC3)nn12 (centres undefined)	1	0	-8	-16	-13	-2	.	.
